SENP1 inh = human SENP1 catalytic domain inhibitors, primary screen, biochemical, FRET, uHTS; Sentrin-specific protease 1 (Homo sapiens), Q9P0U3; recombinant SENP1 catalytic domain, CyPet-SUMO1-YPet FRET cleavage; inhibition, % at 10 µM; 360,000 tested, 0.21% active;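 active = inhibition at least 30% at 10 µM, raw YFP signal under a set limit, fluorescence ratio 0.5 to 1.5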
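system = hSENP1 catalytic domain, recombinant | reagent = SFCypet-SUMO1-SFYpet substrate at 25 nM | doses = one dose per compound, 10 µM, 0.5% DMSO | incubation = enzyme reaction for 50 min at room temperature, dark | measured by = FRET, CFP and YFP emission | controls = no-enzyme low, enzyme-DMSO high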
ADAM17 inh = ADAM17 inhibitors, primary screen, biochemical, QFRET | inhibition, % at 6.95 µM | AID 720648, 2013 | 370,000 tested, 0.83% active | recombinant ADAM17, EDANS/DABCYL FRET peptide cleavage | Disintegrin and metalloproteinase domain-containing protein 17 (Homo sapiens), P78536;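 active = inhibition above the mean of compounds lying between control limits plus 3 SD, set per campaign, cut at about 8.5% in these data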
FAS-TE inh = FAS thioesterase domain inhibitors, primary screen, biochemical, fluorescence intensity, uHTS. Fatty acid synthase (Homo sapiens), P49327. recombinant FAS-TE, OMFH fluorogenic substrate, fluorescence endpoint. inhibition, % at 15 µM. 360,000 tested, 0.67% active;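 active = compounds whose normalised, plate-corrected inhibition of enzyme fluorescence in the single-dose primary screen is 50% or more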
ADAM10 inh = human ADAM10 inhibitors, primary screen, biochemical, QFRET, HTS. Disintegrin and metalloproteinase domain-containing protein 10 (Homo sapiens), O14672. recombinant ADAM10, EDANS/DABCYL FRET peptide cleavage, 3 h. inhibition, % at 7 µM. 370,000 tested, 0.62% active. AID 720582, 2013;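 active = inhibition above a per-campaign cutoff equal to the mean of compounds falling between control-based bounds plus 3 SD, cut at about 20% in these data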
FAS-TE conf = FAS thioesterase domain inhibitors, confirmation, biochemical, fluorescence intensity, single concentration. shares compounds with FAS-TE inh. recombinant FAS-TE, OMFH fluorogenic substrate. inhibition, % at 15 µM. 2,300 tested, 45% active. AID 624325, 2012;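 active = compounds inhibiting the enzyme by at least 50% at 15 µM in any one of the replicates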
Hits are given with their value; i = inactive; nt = no result given. The list is not random: actives were taken first. Their share in the collection is about 1.9%.

SMILES | SENP1 inh | ADAM17 inh | FAS-TE inh | ADAM10 inh | FAS-TE conf
COC(=O)[C@]12C[C@H](CC(=O)N3CCN(C(=O)c4ccco4)CC3)C(=O)N(Cc3ccco3)C1=C[C@H](C(C)(C)C)O[C@@H]2C | nt | i | nt | i | nt
CCOC(=O)[C@@]12CN(C(=O)OC(C)(C)C)CC=C1N(Cc1ccc(OC)cc1)C(=O)[C@H]2CC(=O)NCC12CC3CC(CC(C3)C1)C2 | nt | i | nt | i | nt
FC(F)(F)c1ccccc1NC(=S)OC1CCC12CCC(c1ccccc1)CC2 (configuration not stated) | nt | i | nt | i | nt
CCOC1=C2[C@@H](CN(S(=O)(=O)c3ccc(C)cc3)[C@H]2c2cccc3ccccc23)[C@H]2C(=O)N(C3CCCCC3)C(=O)[C@H]2C1 | i | i | 67.4 | i | i
COc1ccccc1NC(=O)c1ccccc1S(=O)(=O)c1ccccc1[N+](=O)[O-] | i | i | i | i | nt
CCCCCCN1CCS(=O)(=O)N(Cc2ccc(C)cc2)C(C(=O)OC)C1 (configuration not stated) | nt | i | nt | i | nt
COc1ccc([N+](=O)[O-])cc1NC(=O)CSCc1ccccc1 | i | i | 62 | i | i
COc1ccc(-c2nnc(SCc3c(F)cccc3F)n2N)cc1 | nt | i | nt | i | nt
Cc1ccc(S(=O)(=O)N2CCN(Cc3ccccc3)CC2)c(C)c1N(C)S(=O)(=O)c1ccccc1 | i | i | 52 | i | i
COc1ccc(S(=O)(=O)N(C(=O)C(C)C)c2ccc3oc(=O)sc3c2)cc1 | i | i | i | i | nt
O=C(COC(=O)c1cc([N+](=O)[O-])ccc1N1CCOCC1)Nc1cccc(F)c1 | i | i | 90 | i | 93
Oc1oc(-c2ccccc2)nc1C=Nc1ccccc1 | i | i | i | i | nt
O=C(CSc1nnc(-c2ccc(Cl)cc2)n1Cc1ccco1)Nc1ccc(S(=O)(=O)Nc2nccs2)cc1 | nt | i | nt | i | nt
O=C(CCC1CCCC1)Nc1cc(Cl)ccc1N1CCOCC1 | i | i | i | i | nt
CC(Cc1ccccc1)NC(=O)c1cc([N+](=O)[O-])ccc1Cl (configuration not stated) | i | i | 57.9 | i | 69.8
COC(=O)C1CN(C2CCCC2)CCS(=O)(=O)N1Cc1ccc(Cl)cc1 (configuration not stated) | nt | i | nt | i | nt
Cc1c([N+](=O)[O-])cc(S(=O)(=O)Nc2ccc(-c3ccc(N4CCCC4)nn3)cc2)cc1[N+](=O)[O-] | i | i | 87.1 | i | 90.2
O=C1C(F)=CC(COC(c2ccccc2)(c2ccccc2)c2ccccc2)OC1n1cc(F)c(=O)[nH]c1=O (configuration not stated) | i | i | 70.0 | i | 52.0
O=C1c2ccccc2C2Cc3nnccc3CN12 (configuration not stated) | nt | i | nt | i | nt
Cc1cc(-c2ccc(/C=N/n3cnnc3)o2)c(C)c([N+](=O)[O-])c1 | i | i | 60 | i | 39
O=C(Nc1ccc2c(c1)OCO2)C1CC(c2ccc(Cl)cc2)=NO1 (configuration not stated) | i | i | i | i | nt
COC(=O)CCC(NS(=O)(=O)OCC(Cl)(Cl)Cl)c1ccccc1 (configuration not stated) | i | i | i | i | nt
O=C(N/C(=C\c1ccc(Br)cc1)C(=O)N1CCOCC1)c1ccc([N+](=O)[O-])cc1 | i | i | 91 | i | 93
O=C(O)CSc1cc(C(=O)c2cc(F)ccc2O)cn2c(=O)c3c(-c4ccccc4)csc3nc12 | i | i | 66 | i | nt
CCCC1CCC2(CC1)CCC2OC(=S)Nc1cccc(Cl)c1 (configuration not stated) | nt | i | nt | i | nt
SMILES | SENP1 inh | ADAM17 inh | FAS-TE inh | ADAM10 inh | FAS-TE conf
O=C(NC1CCCC1)C(c1c[nH]c2ccccc12)N(C(=O)Cn1nnc(-c2ccc(Cl)cc2)n1)c1ccccc1 (configuration not stated) | i | i | 64 | i | i
CCOC(=O)c1ccccc1NC(=O)COC(=O)c1cc([N+](=O)[O-])ccc1N1CCOCC1 | i | i | 53 | i | i
Cc1cc(C)c(NS(=O)(=O)c2ccc3c(c2)oc(=O)n3C)c(C)c1 | i | i | i | i | nt
COc1ccc(-c2cc(C(=O)Nc3nc4c(C)cccc4s3)c3ccccc3n2)cc1OC | i | i | 67.7 | i | i
Cc1ccc2nc(SCC(=O)Nc3ccc(F)c([N+](=O)[O-])c3)[nH]c2c1 | i | i | 62 | i | 68
COc1cc(OC)c(N(C)C(=O)c2cc3c(s2)-c2ccccc2S(=O)(=O)C3)cc1Cl | i | i | 54 | i | i
COC(=O)[C@@]1(C(C)C)N=C(c2cc(OC)c(OC)c(OC)c2)[C@]2(O1)C(=O)N(Cc1cn(Cc3ccccc3)nn1)c1ccc(F)cc12 | nt | i | nt | i | nt
CCCCC(=O)Nc1ccccc1C(=O)OCC(=O)c1ccc2c(c1)OCCO2 | i | i | 56 | i | i
Cc1ccc(-c2cc(C(F)F)n3ncc(C(=O)N4CCc5ccccc5C4)c3n2)cc1 | i | i | 53 | i | i
COC(=O)c1cc(NC(=O)N2c3ccccc3Sc3ccccc32)cc(C(=O)OC)c1 | i | i | 72 | i | i
O=S1(=O)CC(N2CCCC2)CN1 (configuration not stated) | nt | i | nt | i | nt
Cc1nc2cc(C(F)(F)F)ccc2n1CCNc1nc(-c2ccc([N+](=O)[O-])c(Cl)c2)cs1 | i | i | 52.2 | i | i
CC1(Cc2cc(Cl)ccc2C(F)(F)F)C(=O)Nc2cc(F)ccc21 (configuration not stated) | i | nt | i | nt | nt
COc1ccc(-c2cc(C(=O)N(C3CCCCC3)C3CCCCC3)no2)cc1 | nt | i | nt | i | nt
COc1cc(-n2c(C)nc3cc(C(=O)N4CCCN(C(C)=O)CC4)ccc32)cc(OC)c1OC | nt | i | nt | i | nt
CCOC(=O)Cn1cc(CN2CCS(=O)(=O)N(Cc3ccccc3)C(C(=O)OC)C2)nn1 (configuration not stated) | nt | i | nt | i | nt
O=[N+]([O-])c1ccc(O)c(/C=N/Nc2ncnc3c2cnn3-c2ccccc2)c1 | i | i | 56 | i | i
COc1ccc2c(c1)CNC2CS(=O)(=O)NCc1ccc(F)cc1 (configuration not stated) | nt | i | nt | i | nt
Cc1ccc2c(c1)[C@H]1[C@H](CO2)[C@H](c2ccccc2)[C@]2(C)C(=O)Nc3cc(F)ccc3C(=O)N12 | i | i | 54 | i | i
CN1C(C(=O)NCc2cccc(Br)c2)CC2Cn3c(nc4cc(Cl)c(Cl)cc43)C21 (configuration not stated) | i | i | 57.2 | i | 43.6
COc1ccc(CNc2nc3ccccc3n2C)c(OC)c1 | i | i | i | i | nt
